Measured values from publication PMC3902791 (Molecular imaging and biology : MIB : the official …, 2012).
Entries after “also recorded” stand apart in the source; their conditions may differ.

What was measured:
rhesus macaques = test: ECG monitoring for acute toxicity during PET imaging; assay type: in vivo
Method in brief: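 Animals were anaesthetised (atropine 0.04 mg/kg i.m.; telazole or ketamine i.m.; isoflurane 1.0–3.0% in oxygen), intubated, mechanically ventilated and kept at 37±0.8°C. ECG, blood pressure, pulse oximetry and respiration rate were monitored throughout the imaging study after i.v. radiotracer.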

[1] = Stability of radiochemical purity of the product; assay type: physicochemical; conditions: after completion of the synthesis
Method in brief: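 Final product was in 0.9% saline adjusted to pH 6–8 and sterile-filtered. Radiochemical purity was followed after end of synthesis by HPLC: Supelcogel C-610H column (30 cm × 7.8 mm), 20 mM aqueous phosphoric acid, 0.5 mL/min, UV and radioactivity detection.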

[2] = assay type: in vivo, rhesus macaques
Method in brief: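 Six rhesus macaques (3 female, 3 male), fasted overnight, under isoflurane anaesthesia, received test compound i.v. at 165.4 ± 28.5 MBq (21.8±5.9 MBq/kg) in 5 mL over 2 min. Venous samples (0.5 mL) were taken from the second saphenous cannula at 10, 20, 40, 60, 90 s and 2–180 min. Radioactivity in whole blood and plasma was gamma-counted and expressed as %ID/mL.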

For `O=C(O)C[18F]` [^18F-FACE, ^18F-fluoroacetate], the “changes in ECG (cardiac rhythm, electrical activity)” value (rhesus macaques; administration to 180 min post-injection) was “None of the animals injected with ^18F-FACE demonstrated any significant changes in cardiac rhythm or electrical activity patterns; also recorded: no significant changes to the ECG”, the “ECG PR” value (rhesus macaques; time 1 min) was 0.11 ± 0.01 s and the “ECG QRS” value (rhesus macaques; time 1 min) was 0.05 ± 0.01 s. For the same compound, the “ECG QT” value (rhesus macaques; time 1 min) was 0.35 ± 0.04 s, the “ECG ST” value (rhesus macaques; time 1 min) was 0.80 ± 0.45 s and the ECG p (rhesus macaques; time 1 min) was 0.04 ± 0.01 s. The Heart rate (rhesus macaques; time 1 min) was 88±8 per minute, the “ECG PR” value (rhesus macaques; time 2 min) was 0.11 ± 0.01 s and the “ECG QRS” value (rhesus macaques; time 2 min) was 0.04 ± 0.00 s. The “ECG QT” value (rhesus macaques; time 2 min) was 0.34 ± 0.05 s, the “ECG ST” value (rhesus macaques; time 2 min) was 1.00 ± 0.50 s and the ECG p (rhesus macaques; time 2 min) was 0.04 ± 0.00 s. For the same compound, the Heart rate (rhesus macaques; time 2 min) was 88±8 per minute, the “ECG PR” value (rhesus macaques; time 5 min) was 0.11 ± 0.02 s and the “ECG QRS” value (rhesus macaques; time 5 min) was 0.04 ± 0.01 s. For the same compound, the “ECG QT” value (rhesus macaques; time 5 min) was 0.35 ± 0.04 s, the “ECG ST” value (rhesus macaques; time 5 min) was 0.95 ± 0.51 s and the ECG p (rhesus macaques; time 5 min) was 0.04 ± 0.01 s. For the same compound, the Heart rate (rhesus macaques; time 5 min) was 88±7 per minute, the “ECG PR” value (rhesus macaques; time 16 min) was 0.10 ± 0.01 s and the “ECG QRS” value (rhesus macaques; time 16 min) was 0.04 ± 0.00 s. For the same compound, the “ECG QT” value (rhesus macaques; time 16 min) was 0.34 ± 0.04 s, the “ECG ST” value (rhesus macaques; time 16 min) was 0.80 ± 0.41 s and the ECG p (rhesus macaques; time 16 min) was 0.05 ± 0.01 s. For the same compound, the Heart rate (rhesus macaques; time 16 min) was 87±6 per minute, the “ECG PR” value (rhesus macaques; time 32 min) was 0.11 ± 0.01 s and the “ECG QRS” value (rhesus macaques; time 32 min) was 0.04 ± 0.00 s. For the same compound, the “ECG QT” value (rhesus macaques; time 32 min) was 0.34 ± 0.03 s, the “ECG ST” value (rhesus macaques; time 32 min) was 0.60 ± 0.38 s and the ECG p (rhesus macaques; time 32 min) was 0.05 ± 0.01 s. For the same compound, the Heart rate (rhesus macaques; time 32 min) was 89±7 per minute, the “ECG PR” value (rhesus macaques; time 60 min) was 0.11 ± 0.01 s and the “ECG QRS” value (rhesus macaques; time 60 min) was 0.04 ± 0.01 s. For the same compound, the “ECG QT” value (rhesus macaques; time 60 min) was 0.34 ± 0.04 s, the “ECG ST” value (rhesus macaques; time 60 min) was 0.70 ± 0.54 s and the ECG p (rhesus macaques; time 60 min) was 0.04 ± 0.00 s. For the same compound, the Heart rate (rhesus macaques; time 60 min) was 89±7 per minute, the “ECG PR” value (rhesus macaques; time 90 min) was 0.11 ± 0.01 s and the “ECG QRS” value (rhesus macaques; time 90 min) was 0.04 ± 0.00 s. For the same compound, the “ECG QT” value (rhesus macaques; time 90 min) was 0.34 ± 0.03 s, the “ECG ST” value (rhesus macaques; time 90 min) was 0.70 ± 0.54 s and the ECG p (rhesus macaques; time 90 min) was 0.04 ± 0.01 s. For the same compound, the Heart rate (rhesus macaques; time 90 min) was 87±5 per minute, the “ECG PR” value (rhesus macaques; time 120 min) was 0.11 ± 0.01 s and the “ECG QRS” value (rhesus macaques; time 120 min) was 0.05 ± 0.01 s. The “ECG QT” value (rhesus macaques; time 120 min) was 0.33 ± 0.03 s, the “ECG ST” value (rhesus macaques; time 120 min) was 0.60 ± 0.38 s and the ECG p (rhesus macaques; time 120 min) was 0.04 ± 0.01 s. The Heart rate (rhesus macaques; time 120 min) was 88±3 per minute, the “ECG PR” value (rhesus macaques; time 180 min) was 0.10 ± 0.01 s and the “ECG QRS” value (rhesus macaques; time 180 min) was 0.04 ± 0.00 s. For the same compound, the “ECG QT” value (rhesus macaques; time 180 min) was 0.34 ± 0.03 s, the “ECG ST” value (rhesus macaques; time 180 min) was 0.85 ± 0.63 s and the ECG p (rhesus macaques; time 180 min) was 0.04 ± 0.01 s. For the same compound, the Heart rate (rhesus macaques; time 180 min) was 93±8 per minute, the “time the product maintained its radiochemical purity” value [1] was “more than 8 h” and the “blood clearance half-time, fast phase” value ([2]; i.v., bi-exponential, fast phase between 3 and 18 min) was 4 min. The “blood clearance half-time, slow phase” value ([2]; i.v., bi-exponential, slow phase until 180 min) was 250 min, the “partition of radioactivity in the blood: plasma” value ([2]; stable throughout the study) was 70% and the “partition of radioactivity in the blood: red blood cells” value ([2]; stable throughout the study) was 30%.
